From ChEMBL document CHEMBL1129428 (J Med Chem, 1996)

Tests used:
Rattus norvegicus [1] = test: Compound was tested for anticonvulsant activity after Oral Administration into Rats by using MES screen test after 2h,dose 12.50 mg/kg; number of rats out of four which were protected; type: functional; details: dose 12.5 mg/kg
Method in brief: (§1)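 Rats received the compound orally. […] Rats were tested in the MES screen at 0.25, 0.5, 1, 2 and 4 h. Each value is the number of rats protected out of 4. The test followed NINDS procedures.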

Mus musculus [2] = test: Anticonvulsant activity after intraperitoneal injection into mice measured in a maximal electroshock scree (MES) screen; type: functional
[3] = Compound was tested for toxicity after intraperitoneal injection into mice by using neurotoxicity screen test after 1 hr; type: organism-based; details: mouse, in vivo, ip
Method in brief: (§2)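 Quantitative intraperitoneal mouse testing in the MES, scPTZ or rotorod neurotoxicity screens at the peak time given for each compound (0.25–2 h). ED50 or TD50 reported in mg/kg with 95% CI and slope (SE).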

Mus musculus [4] = test: Anticonvulsant activity after intraperitoneal injection into mice by using MES screen test after 0.5 hr; type: functional
Mus musculus [5] = test: Compound was tested for toxicity after intraperitoneal injection into mice by using toxicity screen test after 4 hr; type: organism-based; details: in vivo, ip
Method in brief: (§3)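 Mice injected intraperitoneally at 30, 100 and 300 mg/kg and examined 0.5 and 4 h afterwards. Each entry is the minimum dose giving activity (MES protection, scPTZ protection, or rotorod failure for neurotoxicity) in half or more of the mice. Activity is called absent if nothing occurs at 300 mg/kg.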

Mus musculus [6] = test: Compound was tested for anticonvulsant activity after intraperitoneal injection into mice by using MES screen test after 0.5 hr; type: functional; details: ip; method in brief: as §3
Rattus norvegicus [7] = test: Compound was tested for anticonvulsant activity after Oral Administration into Rats by using MES screen test after 0.5h,dose 12.50 mg/kg; number of rats out of four which were protected; type: functional; details: dose 12.5 mg/kg; method in brief: as §1
Mus musculus [8] = test: Toxicity after intraperitoneal injection into mice by using toxicity screen test after 0.5 hr; type: organism-based; details: in vivo, ip; method in brief: as §3
[9] = Protection index = TD50/ED50 (MES); details: mouse, in vivo; read-out: PI
Rattus norvegicus [10] = test: Compound was tested for anticonvulsant activity after Oral Administration into Rats by using MES screen test after 4h,dose 12.50 mg/kg; number of rats out of four which were protected; type: functional; details: dose 12.5 mg/kg; method in brief: as §1
Rattus norvegicus [11] = test: Compound was tested for anticonvulsant activity after Oral Administration into Rats by using MES screen test after 0.25h,dose 12.50 mg/kg; number of rats out of four which were protected; type: functional; details: dose 12.5 mg/kg; method in brief: as §1
Rattus norvegicus [12] = test: Compound was tested for anticonvulsant activity after Oral Administration into Rats by using MES screen test after 1h,dose 12.50 mg/kg; number of rats out of four which were protected; type: functional; details: dose 12.5 mg/kg; method in brief: as §1
Mus musculus [13] = test: Anticonvulsant activity after intraperitoneal injection into mice by using scPTZ screen after 0.5 hr; type: functional
Rattus norvegicus [14] = test: Compound was tested for anticonvulsant activity after Oral Administration into Rats by using MES screen test after 4h,dose 50 mg/kg; number of rats out of four which were protected; type: functional; method in brief: as §1
Rattus norvegicus [15] = test: Compound was tested for anticonvulsant activity after Oral Administration into Rats by using MES screen test after 1h,dose 50 mg/kg; number of rats out of four which were protected; type: functional; method in brief: as §1
Mus musculus [16] = test: Compound was tested for anticonvulsant activity after intraperitoneal injection into mice by using scPTZ screen test after 1 hr; type: functional; details: ip; method in brief: as §2
[17] = Compound was tested for toxicity after intraperitoneal injection into mice by using neurotoxicity screen test after 2 hr; type: organism-based; details: mouse, in vivo, ip; method in brief: as §2
Rattus norvegicus [18] = test: Compound was tested for anticonvulsant activity after Oral Administration into Rats by using MES screen test after 0.25h,dose 50 mg/kg; number of rats out of four which were protected; type: functional; method in brief: as §1
Rattus norvegicus [19] = test: Compound was tested for anticonvulsant activity after Oral Administration into Rats by using MES screen test after 2h,dose 50 mg/kg; number of rats out of four which were protected; type: functional; method in brief: as §1
Rattus norvegicus [20] = test: Compound was tested for anticonvulsant activity after Oral Administration into Rats by using MES screen test after 0.5h,dose 50 mg/kg; number of rats out of four which were protected.; type: functional; method in brief: as §1
Mus musculus [21] = test: Compound was tested for anticonvulsant activity after intraperitoneal injection into mice by using MES screen test after 1 hr; type: functional; details: ip; method in brief: as §2
Rattus norvegicus [22] = test: Compound was tested for anticonvulsant activity after Oral Administration into Rats by using MES screen test after 2h,dose 12.5 mg/kg; No activity was demonstarted; type: functional, organism-based; design: dose 12.5 mg/kg; method in brief: as §1
Rattus norvegicus [23] = test: Compound was tested for anticonvulsant activity after Oral Administration into Rats by using MES screen test after 0.25h,dose 12.5 mg/kg; No activity was demonstarted; type: functional, organism-based; design: dose 12.5 mg/kg; method in brief: as §1
Rattus norvegicus [24] = test: Compound was tested for anticonvulsant activity after Oral Administration into Rats by using MES screen test after 0.5h,dose 12.5 mg/kg; No activity was demonstarted; type: functional, organism-based; design: dose 12.5 mg/kg; method in brief: as §1
[25] = Protection index = TD50/ED50 (MES); type: ADME, organism-based; details: rat, in vivo; read-out: PI
Rattus norvegicus [26] = test: Compound was tested for anticonvulsant activity after Oral Administration into Rats by using MES screen test after 1h,dose 12.5 mg/kg; No activity was demonstarted; type: functional, organism-based; design: dose 12.5 mg/kg; method in brief: as §1
Rattus norvegicus [27] = test: Compound was tested for anticonvulsant activity after Oral Administration into Rats by using MES screen test after 4h,dose 12.5 mg/kg; number of rats out of four which were protected; type: functional; method in brief: as §1
Rattus norvegicus [28] = test: Compound was tested for anticonvulsant activity after Oral Administration into rat by using MES screen test after 4 hr; type: functional
Method in brief: (§4)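 Rats dosed orally, typically at 50 mg/kg first, then mostly 12.5 mg/kg (some compounds at 30 mg/kg), and tested by maximal electroshock. Four rats per compound, scored at 0.25, 0.5, 1, 2 and 4 h as the number of rats protected out of 4.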

Mus musculus [29] = test: Anticonvulsant activity after intraperitoneal injection into mice by using scPTZ screen test after 4 hr; type: functional
[30] = Compound was tested for toxicity after oral administration in rat by using neurotoxicity screen test after 2 hr; type: organism-based; details: in vivo
Method in brief: (§5)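 Rat neurotoxicity after oral dosing, observed at 0.25, 0.5, 1, 2, 4, 6, 8 and 24 h (8 h omitted for one compound).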

Rattus norvegicus [31] = test: Anticonvulsant activity after oral administration into rats; type: functional; design: concentration or dose not given beside the values
Rattus norvegicus [32] = test: Compound was tested for anticonvulsant activity after Oral Administration into Rats by using MES screen test after 2h,dose 12.5 mg/kg; number of rats out of four which were protected; type: functional; method in brief: as §1
[33] = Compound was tested for […] after intraperitoneal injection into mice by using neurotoxicity screen test after 2 hr; type: organism-based; details: mouse, in vivo, ip; method in brief: as §2
Rattus norvegicus [34] = test: Compound was tested for anticonvulsant activity after Oral Administration into rat by using MES screen test after 2 hr; type: functional; method in brief: as §4
[35] = Compound was tested for toxicity after oral administration in rat by using neurotoxicity screen test after 0.25-24 hr; type: organism-based; details: in vivo; method in brief: as §5
Rattus norvegicus [36] = test: Compound was tested for anticonvulsant activity after Oral Administration into Rats by using MES screen test after 1h,dose 12.5 mg/kg; number of rats out of four which were protected; type: functional; method in brief: as §1
Mus musculus [37] = test: Compound was tested for anticonvulsant activity after intraperitoneal injection into mice by using scPTZ screen test after 0.25 hr; type: functional; details: ip; method in brief: as §2

| SMILES | Activity (Rattus norvegicus [1]) | Dose (Mus musculus [2]) [mg/kg] | TD50 at 1 h [3] [mg/kg] | Dose (Mus musculus [4]) [mg/kg] | Dose (Mus musculus [5]) [mg/kg] | ED50 (Mus musculus [6]) [mg/kg] | Activity (Rattus norvegicus [7]) | Dose (Mus musculus [8]) [mg/kg] | selectivity ratio [9] | Activity (Rattus norvegicus [10]) | Activity (Rattus norvegicus [11]) | Activity (Rattus norvegicus [12]) | Dose (Mus musculus [13]) [mg/kg] | Activity (Rattus norvegicus [23]) | selectivity ratio [25] | Activity (Rattus norvegicus [27]) | ED50 (Rattus norvegicus [28]) [mg/kg] | Dose (Mus musculus [29]) [mg/kg] | TD50 at 2 h [30] [mg/kg] | Activity (Rattus norvegicus [31]) | further results |
| --- | --- | --- | --- | --- | --- | --- | --- | --- | --- | --- | --- | --- | --- | --- | --- | --- | --- | --- | --- | --- | --- |
| NC(=O)N/N=C/c1ccc(Oc2cc(F)cc(F)c2)cc1 | 4 | 30 | 68.8 | 30 | 300 | 12.3 | 3 | 300 | 5.58 | 4 | 1 | 4 | 100 |  |  |  |  |  |  |  |  |
| NC(=O)N/N=C/c1ccc(Sc2ccc(Cl)cc2)cc1 |  | 30 |  | 100 | 100 |  |  |  | 3.28 |  |  |  | 300 |  |  |  |  |  |  |  | Activity (Rattus norvegicus [14]): 4; Activity (Rattus norvegicus [15]): 4; ED50 (Mus musculus [16]): > 120 mg/kg; TD50 at 2 h [17]: 53.2 mg/kg; Activity (Rattus norvegicus [18]): 1; Activity (Rattus norvegicus [19]): 4; Activity (Rattus norvegicus [20]): 4; ED50 (Mus musculus [21]): 16.2 mg/kg |
| CCCCOc1ccc(Oc2ccc(/C=N/NC(N)=O)cc2)cc1 |  | 100 |  | 300 | 300 |  |  | 300 |  |  |  |  | 300 | No activity | > 2.18 | 2 | 45.8 | 300 | > 100 |  | Activity (Rattus norvegicus [22]): No activity; Activity (Rattus norvegicus [24]): No activity; Activity (Rattus norvegicus [26]): No activity |
| NC(=O)N/N=C/c1ccc(Oc2c(F)cccc2F)cc1 |  | 30 |  | 30 | 300 |  |  | 300 |  |  |  |  | 300 | No activity |  | 4 | 5.53 | 300 | > 500 | 2 | Activity (Rattus norvegicus [32]): 4; TD50 at 2 h [33]: 125 mg/kg |
| Cc1ccccc1Oc1ccc(/C=N/NC(N)=O)cc1 |  | 100 |  | 30 | 300 |  |  | 300 |  |  |  |  | 100 | No activity | > 88 | 4 |  | 100 |  | 4 | ED50 (Rattus norvegicus [34]): 5.65 mg/kg; TD50 [35]: > 500 mg/kg; Activity (Rattus norvegicus [36]): 3; Activity (Rattus norvegicus [32]): 4 |
| Cc1ccc(Oc2ccc(/C=N/NC(N)=O)cc2)c(C)c1 | 4 | 30 | 37 | 30 | 100 | 4.6 | 4 | 300 |  | 4 | 1 | 4 | 30 |  |  |  |  | 30 |  |  | ED50 (Mus musculus [37]): 33.6 mg/kg |
